Measured values reported in ChEMBL document CHEMBL5303300, “EUbOPEN Chemogenomics Library - Multiplex” (2023).
Several values for one entry are separate records, joined by “and”; a condition that tells them apart may be missing. Equal values may be shown once.

Tested on: HEK-293T
Experiment: Multiplex assay against HEK293T
Type: toxicity, cell-based
Conditions: human, number of replicates 2
Procedure, shortened: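 Values for tubulin, mitochondrial-mass and membrane-permeability phenotypes are per cents of cells with healthy nuclei. These cells were identified by CellPathfinder machine-learning gating of live cells that had been stained at seeding with Hoechst33342, BioTracker Green Microtubule Cytoskeleton Dye, MitoTracker Red and Annexin V Alexa Fluor 680 and imaged on a CQ1 microscope at 37°C and 5% CO2 after compound addition. The gating first set Hoechst high-intensity objects apart from normal cells, then split normal cells into healthy, pyknosed or fragmented nuclei, and pyknosed cells into mitotic or apoptotic.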

[1] = 12 h, 1 µM, compound concentration 1 uM
[2] = 12 h, 10 µM, compound concentration 10 uM
[3] = 24 h, 1 µM, compound concentration 1 uM
[4] = 24 h, 10 µM, compound concentration 10 uM
[5] = 48 h, 1 µM, compound concentration 1 uM
[6] = 48 h, 10 µM, compound concentration 10 uM

O=C(Nc1ccnc(NC(=O)C2CC2)c1)c1c(Cl)cccc1Cl
Population Apoptotic (%) [1]: 42% and 49%
Population Fragmented Nuclei (%) [1]: 3% and 2%
Population Healthy Nuclei (%) [1]: 81% and 83%
Population Hoechst High Intensity Objects (%) [1]: 9% and 5%
Population Membrane Permeable-Phenotype (%) [1]: 3% and 7%
Population Mitochondria Different-Phenotype (%) [1]: 11% and 10%
Population Mitotic Cells (%) [1]: 57% and 50%
Population Normal (%) [1]: 90% and 94%
Population Pyknosed Nuclei (%) [1]: 15% and 14%
Population Tubulin-Different-Phenotype (%) [1]: 43% and 37%
Total Cell Count [1]: 735 and 602
Population Apoptotic (%) [2]: 55% and 57%
Population Fragmented Nuclei (%) [2]: 3% and 2%
Population Healthy Nuclei (%) [2]: 92% and 91%
Population Hoechst High Intensity Objects (%) [2]: 3%
Population Membrane Permeable-Phenotype (%) [2]: 5% and 3%
Population Mitochondria Different-Phenotype (%) [2]: 8% and 9%
Population Mitotic Cells (%) [2]: 44% and 42%
Population Normal (%) [2]: 96%
Population Pyknosed Nuclei (%) [2]: 3% and 5%
Population Tubulin-Different-Phenotype (%) [2]: 32% and 35%
Total Cell Count [2]: 713 and 727
Population Apoptotic (%) [3]: 37% and 50%
Population Fragmented Nuclei (%) [3]: 4%
Population Healthy Nuclei (%) [3]: 84% and 85%
Population Hoechst High Intensity Objects (%) [3]: 5% and 6%
Population Membrane Permeable-Phenotype (%) [3]: 4% and 3%
Population Mitochondria Different-Phenotype (%) [3]: 3%
Population Mitotic Cells (%) [3]: 62% and 50%
Population Normal (%) [3]: 94% and 93%
Population Pyknosed Nuclei (%) [3]: 10% and 9%
Population Tubulin-Different-Phenotype (%) [3]: 17% and 19%
Total Cell Count [3]: 1049 and 883
Population Apoptotic (%) [4]: 42% and 69%
Population Fragmented Nuclei (%) [4]: 3% and 5%
Population Healthy Nuclei (%) [4]: 92% and 90%
Population Hoechst High Intensity Objects (%) [4]: 4% and 3%
Population Membrane Permeable-Phenotype (%) [4]: 1%
Population Mitochondria Different-Phenotype (%) [4]: 2% and 3%
Population Mitotic Cells (%) [4]: 57% and 30%
Population Normal (%) [4]: 95% and 96%
Population Pyknosed Nuclei (%) [4]: 3% and 4%
Population Tubulin-Different-Phenotype (%) [4]: 14% and 15%
Total Cell Count [4]: 757 and 769
Population Apoptotic (%) [5]: 19% and 24%
Population Fragmented Nuclei (%) [5]: 9% and 7%
Population Healthy Nuclei (%) [5]: 85% and 87%
Population Hoechst High Intensity Objects (%) [5]: 7%
Population Membrane Permeable-Phenotype (%) [5]: 3% and 4%
Population Mitochondria Different-Phenotype (%) [5]: 0% and 1%
Population Mitotic Cells (%) [5]: 80% and 75%
Population Normal (%) [5]: 92%
Population Pyknosed Nuclei (%) [5]: 4%
Population Tubulin-Different-Phenotype (%) [5]: 10% and 11%
Total Cell Count [5]: 2441 and 1608
Population Apoptotic (%) [6]: 38% and 32%
Population Fragmented Nuclei (%) [6]: 11%
Population Healthy Nuclei (%) [6]: 86% and 85%
Population Hoechst High Intensity Objects (%) [6]: 6% and 5%
Population Membrane Permeable-Phenotype (%) [6]: 1% and 0%
Population Mitochondria Different-Phenotype (%) [6]: 2%
Population Mitotic Cells (%) [6]: 61% and 67%
Population Normal (%) [6]: 93% and 94%
Population Pyknosed Nuclei (%) [6]: 2% and 3%
Population Tubulin-Different-Phenotype (%) [6]: 8% and 7%
Total Cell Count [6]: 1085 and 965

CS(=O)(=O)c1ccc(C(=O)Nc2cc(F)cc(COc3cc(F)c(Br)cc3CN3CC[C@H](O)C3)c2)c(Cl)c1.O=CO
Population Apoptotic (%) [1]: 74% and 64%
Population Healthy Nuclei (%) [1]: 75% and 74%
Population Normal (%) [1]: 90%
Population Pyknosed Nuclei (%) [1]: 18% and 22%
Total Cell Count [1]: 602 and 632
Population Apoptotic (%) [2]: 73% and 77%
Population Healthy Nuclei (%) [2]: 78%
Population Normal (%) [2]: 93% and 88%
Total Cell Count [2]: 459 and 415
Population Apoptotic (%) [3]: 64% and 68%
Population Healthy Nuclei (%) [3]: 79% and 75%
Population Normal (%) [3]: 92% and 89%
Total Cell Count [3]: 818 and 876
Population Apoptotic (%) [4]: 72% and 81%
Population Healthy Nuclei (%) [4]: 76%
Population Normal (%) [4]: 92% and 86%
Total Cell Count [4]: 492 and 449
Population Apoptotic (%) [5]: 52% and 51%
Population Healthy Nuclei (%) [5]: 76% and 82%
Population Normal (%) [5]: 92% and 91%
Population Pyknosed Nuclei (%) [5]: 3% and 4%
Total Cell Count [5]: 1931 and 1977
Population Apoptotic (%) [6]: 75% and 74%
Population Healthy Nuclei (%) [6]: 68%
Population Normal (%) [6]: 83%
Population Pyknosed Nuclei (%) [6]: 18%
Total Cell Count [6]: 551 and 447

COc1ccccc1-c1cc(Nc2cccc(CS(N)(=O)=O)c2)ncn1
Population Apoptotic (%) [1]: 35% and 36%
Population Fragmented Nuclei (%) [1]: 4% and 2%
Population Healthy Nuclei (%) [1]: 85%
Population Hoechst High Intensity Objects (%) [1]: 6% and 7%
Population Membrane Permeable-Phenotype (%) [1]: 3% and 5%
Population Mitochondria Different-Phenotype (%) [1]: 15% and 14%
Population Mitotic Cells (%) [1]: 64%
Population Normal (%) [1]: 93% and 92%
Population Pyknosed Nuclei (%) [1]: 10% and 12%
Population Tubulin-Different-Phenotype (%) [1]: 56% and 48%
Total Cell Count [1]: 807 and 675
Population Apoptotic (%) [2]: 32% and 34%
Population Fragmented Nuclei (%) [2]: 4% and 5%
Population Healthy Nuclei (%) [2]: 87% and 84%
Population Hoechst High Intensity Objects (%) [2]: 7%
Population Membrane Permeable-Phenotype (%) [2]: 3%
Population Mitochondria Different-Phenotype (%) [2]: 26% and 28%
Population Mitotic Cells (%) [2]: 67% and 65%
Population Normal (%) [2]: 92%
Population Pyknosed Nuclei (%) [2]: 8% and 10%
Population Tubulin-Different-Phenotype (%) [2]: 61% and 74%
Total Cell Count [2]: 665 and 582
Population Apoptotic (%) [3]: 35% and 34%
Population Fragmented Nuclei (%) [3]: 5% and 4%
Population Healthy Nuclei (%) [3]: 86% and 88%
Population Hoechst High Intensity Objects (%) [3]: 6% and 8%
Population Membrane Permeable-Phenotype (%) [3]: 3% and 2%
Population Mitochondria Different-Phenotype (%) [3]: 4% and 5%
Population Mitotic Cells (%) [3]: 64% and 65%
Population Normal (%) [3]: 93% and 91%
Population Pyknosed Nuclei (%) [3]: 7%
Population Tubulin-Different-Phenotype (%) [3]: 36%
Total Cell Count [3]: 1151 and 990
Population Apoptotic (%) [4]: 47% and 40%
Population Fragmented Nuclei (%) [4]: 2% and 1%
Population Healthy Nuclei (%) [4]: 90%
Population Hoechst High Intensity Objects (%) [4]: 4% and 5%
Population Membrane Permeable-Phenotype (%) [4]: 5% and 6%
Population Mitochondria Different-Phenotype (%) [4]: 20% and 19%
Population Mitotic Cells (%) [4]: 52% and 60%
Population Normal (%) [4]: 95% and 94%
Population Pyknosed Nuclei (%) [4]: 6% and 7%
Population Tubulin-Different-Phenotype (%) [4]: 69% and 75%
Total Cell Count [4]: 861 and 783
Population Apoptotic (%) [5]: 11% and 13%
Population Fragmented Nuclei (%) [5]: 11% and 8%
Population Healthy Nuclei (%) [5]: 85% and 88%
Population Hoechst High Intensity Objects (%) [5]: 8% and 9%
Population Membrane Permeable-Phenotype (%) [5]: 5% and 3%
Population Mitochondria Different-Phenotype (%) [5]: 0%
Population Mitotic Cells (%) [5]: 88% and 86%
Population Normal (%) [5]: 91% and 90%
Population Pyknosed Nuclei (%) [5]: 3%
Population Tubulin-Different-Phenotype (%) [5]: 15% and 16%
Total Cell Count [5]: 2772 and 2160
Population Apoptotic (%) [6]: 34% and 35%
Population Fragmented Nuclei (%) [6]: 8% and 5%
Population Healthy Nuclei (%) [6]: 86% and 90%
Population Hoechst High Intensity Objects (%) [6]: 6%
Population Membrane Permeable-Phenotype (%) [6]: 3%
Population Mitochondria Different-Phenotype (%) [6]: 7% and 8%
Population Mitotic Cells (%) [6]: 65% and 64%
Population Normal (%) [6]: 93%
Population Pyknosed Nuclei (%) [6]: 4% and 3%
Population Tubulin-Different-Phenotype (%) [6]: 51% and 50%
Total Cell Count [6]: 1254 and 1055
